Source: ChEMBL document CHEMBL3585329, “Cafestol-Type Diterpenoids from the Twigs of Tricalysia fruticosa with Potential Anti-inflammatory Activity” (J Nat Prod, 2015)
Calls of active or inactive are those of the source. No cut-off for these calls is given here.

Tests used:
[1] = Cytotoxicity against mouse RAW264.7 cells assessed as cell survival up to 100 uM; format: cell-based; conditions: read-out: Survival
Method in brief: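 RAW 264.7 macrophages were grown with 3.0 mM glutamine, penicillin and streptomycin (100 U/mL each), and 10% heat-inactivated FBS at 37 °C in humidified 5% CO2. Cell survival was examined after exposure to each isolate at concentrations up to 100 μM.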

RAW264.7 [2] = assay: Inhibition of LPS-induced NO release in mouse RAW264.7 cells after 24 hrs by Griess reaction; format: functional, cell-based; conditions: RAW264.7, 24 h
Method in brief: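 RAW 264.7 cells (10% heat-inactivated FBS, 3.0 mM glutamine, 37 °C, 5% CO2) seeded at 2 × 10^4 cells/mL. DMSO-solubilized compounds added 1 h before LPS. Supernatant nitrite measured by Griess reagent (0.1% naphthylethylene diamine, 1.0% sulfanilamide in 2.5% phosphoric acid), 10 min at room temperature, A550. NO quantified against a sodium nitrite standard curve. Positive control: N-monomethyl-L-arginine.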

RAW264.7 [3] = assay: Suppression of LPS-induced TNFalpha protein expression in mouse RAW264.7 cells by ELISA; format: functional, cell-based
Method in brief: (§1)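 RAW 264.7 cells seeded at 4 × 10^5 cells/well and exposed to LPS with or without 2.5, 5.0 or 10.0 μM test agent (DMSO stock diluted in DMEM, added 1 h before LPS) for 18 h. Cytokine in cell-free supernatant measured by mouse ELISA kit per manufacturer's protocol. Means ± SD.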

[4] = target: MAP kinase p38 (Mus musculus) (UniProt P47811+O08911+Q9WUI1+Q9Z1B7); assay: Inhibition of LPS-stimulated p38 phosphorylation in mouse RAW264.7 cells by Western blotting analysis; format: cell-based
Method in brief: (§2)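 Macrophages seeded at 1 × 10^6 cells/well, pretreated 1 h with 2.5, 5.0 or 10.0 μM test agent (DMSO), then stimulated with LPS 1 μg/mL. Dexamethasone 1.0 μM served as positive control. Lysis in ice-cold RIPA with 0.1% PMSF, 12000g for 20 min. SDS-PAGE, PVDF transfer, 5% skim-milk block, primary antibody overnight at 4 °C, HRP secondary (1:12 000) 1.5 h at RT, ECL detection. Means ± SD.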

[5] = target: NF-kappa-B inhibitor alpha (Mus musculus) (UniProt Q9Z1E3); assay: Inhibition of IkappaB alpha phosphorylation in LPS-induced mouse RAW264.7 cells by Western blotting analysis
Chain of NF-kappa-B inhibitor alpha (Mus musculus) (Q9Z1E3 whole entry, looked up): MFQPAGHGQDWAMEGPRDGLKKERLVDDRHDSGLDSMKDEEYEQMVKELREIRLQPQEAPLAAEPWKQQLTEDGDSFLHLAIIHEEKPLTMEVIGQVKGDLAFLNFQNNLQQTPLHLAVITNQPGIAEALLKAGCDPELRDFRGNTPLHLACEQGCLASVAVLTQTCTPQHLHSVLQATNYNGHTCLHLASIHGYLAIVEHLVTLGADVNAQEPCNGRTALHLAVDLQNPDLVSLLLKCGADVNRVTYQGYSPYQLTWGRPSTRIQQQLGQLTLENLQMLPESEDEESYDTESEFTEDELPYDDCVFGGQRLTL

[6] = target: Transcription factor p65 (Mus musculus) (UniProt Q04207); assay: Inhibition of NFkappaBp65 activation in LPS-induced mouse RAW264.7 cells at 2.5 to 10 uM by Western blotting analysis; format: cell-based; method in brief: as §2
Chain of Transcription factor p65 (Mus musculus) (Q04207 whole entry): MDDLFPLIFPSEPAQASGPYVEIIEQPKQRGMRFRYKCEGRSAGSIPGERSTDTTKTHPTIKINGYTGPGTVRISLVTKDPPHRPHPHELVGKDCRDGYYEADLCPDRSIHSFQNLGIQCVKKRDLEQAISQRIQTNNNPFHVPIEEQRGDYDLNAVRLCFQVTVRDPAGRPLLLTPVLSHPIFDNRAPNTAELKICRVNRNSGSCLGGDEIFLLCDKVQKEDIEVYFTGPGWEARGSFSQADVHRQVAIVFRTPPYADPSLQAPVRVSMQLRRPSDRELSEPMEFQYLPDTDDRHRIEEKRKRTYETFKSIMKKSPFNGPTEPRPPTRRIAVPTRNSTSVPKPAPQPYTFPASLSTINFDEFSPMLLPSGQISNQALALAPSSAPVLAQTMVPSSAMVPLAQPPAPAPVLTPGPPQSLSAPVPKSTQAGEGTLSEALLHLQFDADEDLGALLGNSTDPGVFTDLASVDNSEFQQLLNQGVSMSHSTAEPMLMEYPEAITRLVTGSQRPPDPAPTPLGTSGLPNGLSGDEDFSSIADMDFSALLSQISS

RAW264.7 [7] = assay: Suppression of LPS-induced iNOS protein expression in mouse RAW264.7 cells by Western blotting analysis; format: functional, cell-based; method in brief: as §2
RAW264.7 [8] = assay: Inhibition of LPS-stimulated JNK phosphorylation in mouse RAW264.7 cells by Western blotting analysis; format: cell-based; method in brief: as §2
RAW264.7 [9] = assay: Suppression of LPS-induced IL6 protein expression in mouse RAW264.7 cells by ELISA; format: functional, cell-based; method in brief: as §1
RAW264.7 [10] = assay: Inhibition of LPS-stimulated ERK phosphorylation in mouse RAW264.7 cells by Western blotting analysis; format: cell-based; method in brief: as §2

| Structure (SMILES) | viability [1] [%] | IC50 (RAW264.7 [2]) [µM] | also measured |
| --- | --- | --- | --- |
| CO[C@@H]1C[C@@]2(CC[C@@]3(C)[C@@H]4CC[C@@H]5C[C@@]4(CC[C@H]23)C[C@]5(O)CO)C(=O)O1 | > 90 | > 100 |  |
| C[C@@]12CC(=O)c3occc3[C@H]1CC[C@]13C[C@](O)(CO)[C@@](O)(CC[C@H]12)C3 | > 90 | > 100 |  |
| C[C@@]12CC=C3OC(=O)C=C3[C@H]1CC[C@@]13C[C@@H](CC[C@@H]21)[C@@](O)(CO)[C@@H]3O | > 90 | > 100 |  |
| C[C@@]12C=CC(=O)C[C@H]1CC[C@]13C[C@](O)(CO)[C@@](O)(CC[C@H]12)C3 | > 90 | 27.1 |  |
| C[C@@]12CC=C3OC(=O)C=C3[C@H]1CC[C@@]13C[C@@H](CC[C@H]12)[C@@](O)(CO)C3 | > 90 | > 100 |  |
| CNC(=N)NCCC[C@H](N)C(=O)O [TILARGININE] |  | 40.5 |  |
| C[C@@]12CC[C@H]3OC(=O)C=C3[C@H]1CC[C@@]13C[C@H](CC[C@]12O)[C@@](O)(CO)C3 | > 90 | > 100 |  |
| CCOC(=O)/C=C1\C(=O)C=C[C@]2(C)[C@@H]1CC[C@]13C[C@](O)(CO)[C@@](O)(CC[C@H]12)C3 | > 90 | 6.6 | inhibition (RAW264.7 [3]): Dose-dependent effect; inhibition [4]: Active; inhibition [5]: Active; inhibition [6]: Active; inhibition (RAW264.7 [7]): Dose-dependent effect; inhibition (RAW264.7 [8]): Active; inhibition (RAW264.7 [9]): Dose-dependent effect; inhibition (RAW264.7 [10]): Active |
| C[C@@]12CC[C@@]3(O)OC(=O)C=C3[C@H]1CC[C@]13C[C@](O)(CO)[C@@](O)(CC[C@H]12)C3 | > 90 | > 100 |  |
| C[C@@]12CC[C@@]3(O)OC(=O)C=C3[C@H]1CC[C@@]13C[C@H](CC[C@@H]21)[C@@](O)(CO)[C@@H]3O | > 90 | > 100 |  |
| C[C@@]12[C@H](O)C=C3OC(=O)C=C3[C@H]1CC[C@@]13C[C@@H](CC[C@H]12)[C@@](O)(CO)C3 | > 90 | > 100 |  |
| C[C@@]12CC[C@@]3(O)OC(=O)C=C3[C@H]1CC[C@@]13C[C@H](CC[C@H]12)[C@@](O)(CO)C3 | > 90 | > 100 |  |
| C[C@@]12CC[C@H]3OC(=O)C=C3[C@H]1CC[C@@]13C[C@@H](CC[C@H]12)[C@@](O)(CO)C3 | > 90 | > 100 |  |
| CC(=O)OC[C@]1(O)[C@@H]2CC[C@H]3[C@]4(C)CC[C@@]5(O)OC(=O)C=C5[C@H]4CC[C@]3(C2)[C@H]1O | > 90 | > 100 |  |
